Data set [1] in a line: folding enthalpy; higher = less favourable; fluorescence melt of hairpins on a sequencing array, two-state fit. The following applies: sodium 0.088 M. A digest of the protocol: (§1)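 Cy3 signals were normalised both to pre-quench Cy3 and to control constructs. They came from library hairpins carrying annealed Cy3 and quencher oligos on a sequenced MiSeq flow cell, imaged in 50 mM Na-HEPES pH 8.0, 25 mM NaCl, in 2.5 °C steps up to 60 °C. Bootstrapped two-state fits gave melting temperature and folding enthalpy, and four replicates were combined by inverse variance. Fitted temperatures were then raised by 9.35 °C to match UV melts.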

Data set [2] in a line: melting temperature; fluorescence melt of hairpins on a sequencing array, two-state fit, raised by 9.35 °C to match UV melts. To be noted: sodium 0.088 M. A digest of the protocol: as §1

In the case of GCGTTTTCGAAAGAACGC (((..(((....)))))), the folding enthalpy in data set [1] is -32 kcal/mol. In addition, the Tm in data set [2] is 49.6 °C.
Turning to GACAACGAAAGTTACGTC ((((((....)))..))), the folding enthalpy in data set [1] was -12.5 kcal/mol. For the same sequence, the Tm in data set [2] is 30.6 °C.
The corresponding values for GATCCCGTTGGGATC ((((((...)))))) are -31.5 kcal/mol and 64.4 °C.
In the same order, the values of GATCTTGATGAAGATC ((((((....)))))) are -23.4 kcal/mol and 44.1 °C.
In the same order, the values of GTTTCCGGAAACAGAAAC (((((.(....).))))) are -13.2 kcal/mol and 35.1 °C.
GAGCCCCCGAAAGGGCTC (((..(((....)))))): the folding enthalpy in data set [1] is -32.3 kcal/mol. The Tm in data set [2] turned out to be 65.4 °C.
The corresponding values for GCTCCTCGAAAGAGCAGC (((.(((....))).))) are -21.5 kcal/mol and 40.6 °C.
The corresponding values for GGCCGCGAAAGCGTCGCC ((((((....)))..))) are -16.7 kcal/mol and 55.9 °C.
In the same order, the values of GATCGTAGACACGATC ((((((....)))))) are -39.8 kcal/mol and 54.2 °C.
Turning to GTCAGAGGAAACTCCAAC ((..(((....)))..)), the folding enthalpy in data set [1] was -4.46 kcal/mol. Further, in data set [2], the Tm is 17.2 °C.
With GCGTTCCGAAAGGACGC (((.(((....)))))), in data set [1], the folding enthalpy is -41.9 kcal/mol. The Tm in data set [2] was 63.3 °C.
As for GCTCTCGAAAGAGAAGC ((((((....))).))), the folding enthalpy in data set [1] is -22 kcal/mol. Moreover, the Tm in data set [2] came out at 49.8 °C.
In the same order, the values of CGATCGGAAACGAAATCG ((((((....)))..))) are -22.2 kcal/mol and 33.9 °C.
For GGTCTCGAAAGAGGACC ((((((....))).))), the folding enthalpy in data set [1] is -28.3 kcal/mol. Besides, in data set [2], the Tm is 49.5 °C.
In the same order, the values of GCTCTCGAAAGAGATAGC ((((((....)))..))) are -22.6 kcal/mol and 41.8 °C.
In the same order, the values of GCGCGGCGAAAGCGTCGC (((..((....))..))) are -19.8 kcal/mol and 63.2 °C.
Turning to GTGAGCGAAAGCTGCAC ((((((....))).))), the folding enthalpy in data set [1] was -13.8 kcal/mol. The Tm in data set [2] stood at 48.7 °C.
In the same order, the values of GGTGTCGAAAGACCCACC ((((((....)))..))) are -12.1 kcal/mol and 45.1 °C.
In the same order, the values of GACTCCGAAAGGAGCGTC ((((((....)))..))) are -13.4 kcal/mol and 49.9 °C.
In the same order, the values of GTAGATCCGAAAGGATAC (((..(((....)))))) are -11.1 kcal/mol and 30.4 °C.
As to GGGTTCGAAAGAATTCCC ((((((....)))..))), the folding enthalpy in data set [1] was -20.4 kcal/mol. The Tm in data set [2] stood at 33.8 °C.
In the same order, the values of GCTACGCGAAAGCTCAGC (((..((....))..))) are -13.1 kcal/mol and 37 °C.
In the same order, the values of GTCAAACGAAAGTTGAC (((.(((....)))))) are -26.5 kcal/mol and 49.7 °C.
The corresponding values for GCAGTGGGAAACCATTGC (((.(((....))).))) are -25.6 kcal/mol and 50.1 °C.
On to GATCTGAAAAGATC (((((....))))), for which the folding enthalpy in data set [1] was -28.2 kcal/mol. Further, in data set [2], the Tm was found to be 45.6 °C.
In the same order, the values of GCGTACACACGC ((((....)))) are -23.9 kcal/mol and 51.4 °C.
Take GTCTCAGAAATGAGAC ((((((....)))))): the folding enthalpy in data set [1] was -41.8 kcal/mol. Also, in data set [2], the Tm stood at 53.8 °C.
The corresponding values for GATCTAATTTAGATC ((((((...)))))) are -30.8 kcal/mol and 41.4 °C.
In the same order, the values of GGTCGCGGAAACGCGATC (.(((((....))))).) are -17.6 kcal/mol and 63.7 °C.
In the same order, the values of GGGCACGAAAGTGAGCCC ((((((....)))..))) are -32.9 kcal/mol and 56.7 °C.
Take GTAATCCGAAAGGACTAC (((.(((....))).))): in data set [1], the folding enthalpy is -25.6 kcal/mol. Besides, the Tm in data set [2] came to 37.9 °C.
Turning to GCACCGCGAAAGCACTGC (((..((....))..))), in data set [1], the folding enthalpy was -8.63 kcal/mol. Also, the Tm in data set [2] came to 31.2 °C.
The corresponding values for GTCTAGTCGAAAGACGAC (((..(((....)))))) are -14.3 kcal/mol and 39.4 °C.
The corresponding values for GAGCAGAAATGCTC (((((....))))) are -29.8 kcal/mol and 53.6 °C.
In the same order, the values of GATTACACGAAAGTGATC (((..(((....)))))) are -9.64 kcal/mol and 26.4 °C.
In the case of GATCTGGTCCCAGATC ((((((....)))))), the folding enthalpy in data set [1] is -39.6 kcal/mol. For the same sequence, in data set [2], the Tm came out at 54.1 °C.
With TCTTCGAAAGAAGA (((((....))))), the folding enthalpy in data set [1] is -18.8 kcal/mol. Further, in data set [2], the Tm came to 45.8 °C.
